Results taken from ChEMBL document CHEMBL4828755, “A sulfonyl fluoride derivative inhibits EGFRL858R/T790M/C797S by covalent modification of the catalytic lysine” (Eur J Med Chem, 2021).
Activity calls are given as the source filed them. The calls are words filed in the database; no cut-off is given here.

Assays:
[1] = target: RAC-beta serine/threonine-protein kinase (Homo sapiens) (UniProt P31751); assay: Inhibition of His-tagged full length human recombinant AKT2 expressed in baculovirus expression system at 1 uM by Z'-LYTE assay
Method in brief: (§1)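 Z'-LYTE FRET kinase panel; phosphorylation of a reference peptide measured with ATP at each enzyme's Km. Compounds tested in 1% DMSO at 0.1 and/or 1 μM. Values are means of two independent experiments with standard deviations.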

[2] = target: Rho-associated protein kinase 1 (Homo sapiens) (UniProt Q13464); assay: Inhibition of GST-tagged human recombinant ROCK1 (1 to 535 residues) expressed in baculovirus expression system at 1 uM by Z'-LYTE assay; method in brief: as §1
[3] = target: Mitogen-activated protein kinase 14 (Homo sapiens) (UniProt Q16539); assay: Inhibition of GST-tagged human full length recombinant p38 alpha expressed in Escherichia coli at 1 uM by Z'-LYTE assay; method in brief: as §1
[4] = target: Cyclin-dependent kinase 5 (Homo sapiens) (UniProt Q00535); assay: Inhibition of GST/His-tagged human full length recombinant CDK5 expressed in baculovirus expression system at 1 uM by Z'-LYTE assay; method in brief: as §1
[5] = target: Cyclin-dependent kinase 2 (Homo sapiens) (UniProt P24941); assay: Inhibition of human recombinant CDK2 at 1 uM by Z'-LYTE assay; method in brief: as §1
[6] = target: T1, Inhibitor of nuclear factor kappa-B kinase subunit beta (Homo sapiens) (UniProt O14920); assay: Inhibition of GST-tagged human full length recombinant IKKbeta expressed in baculovirus expression system at 1 uM by Z'-LYTE assay; method in brief: as §1
T1 sequence (whole entry): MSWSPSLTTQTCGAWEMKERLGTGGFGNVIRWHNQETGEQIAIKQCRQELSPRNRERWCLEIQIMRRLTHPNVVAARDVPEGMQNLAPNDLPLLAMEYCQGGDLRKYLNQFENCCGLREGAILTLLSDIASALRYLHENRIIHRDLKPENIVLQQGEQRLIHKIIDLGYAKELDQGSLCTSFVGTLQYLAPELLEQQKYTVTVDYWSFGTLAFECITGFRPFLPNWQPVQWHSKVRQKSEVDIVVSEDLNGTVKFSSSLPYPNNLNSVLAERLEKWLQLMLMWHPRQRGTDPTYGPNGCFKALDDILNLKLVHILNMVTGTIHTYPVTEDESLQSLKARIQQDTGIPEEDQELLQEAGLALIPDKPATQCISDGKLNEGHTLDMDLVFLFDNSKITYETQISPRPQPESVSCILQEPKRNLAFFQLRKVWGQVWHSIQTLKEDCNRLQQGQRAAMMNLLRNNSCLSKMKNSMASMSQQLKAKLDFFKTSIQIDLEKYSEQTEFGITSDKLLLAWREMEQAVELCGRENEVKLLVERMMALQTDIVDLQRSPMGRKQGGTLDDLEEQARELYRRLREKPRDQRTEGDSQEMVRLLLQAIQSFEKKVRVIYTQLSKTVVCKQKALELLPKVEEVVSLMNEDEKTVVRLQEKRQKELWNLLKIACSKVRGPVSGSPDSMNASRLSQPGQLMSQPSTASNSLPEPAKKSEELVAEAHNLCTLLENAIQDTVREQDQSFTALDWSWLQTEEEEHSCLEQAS

[7] = target: Tyrosine-protein kinase Blk (Homo sapiens) (UniProt P51451); assay: Inhibition of His-tagged human full length recombinant BLK expressed in baculovirus expression system at 1 uM by Z'-LYTE assay; method in brief: as §1
[8] = target: Mitogen-activated protein kinase 3 (Homo sapiens) (UniProt P27361); assay: Inhibition of GST-tagged human full length recombinant ERK1 expressed in Escherichia coli at 1 uM by Z'-LYTE assay; method in brief: as §1
[9] = target: Tyrosine-protein kinase JAK1 (Homo sapiens) (UniProt P23458); assay: Inhibition of GST-tagged human recombinant JAK1 (866 to 1154 residues) expressed in baculovirus expression system at 1 uM by Z'-LYTE assay; method in brief: as §1
[10] = target: Proto-oncogene tyrosine-protein kinase Src (Homo sapiens) (UniProt P12931); assay: Inhibition of C-terminal His-tagged human recombinant SRC expressed in baculovirus expression system at 1 uM by Z'-LYTE assay; method in brief: as §1
[11] = target: Vascular endothelial growth factor receptor 2 (Homo sapiens) (UniProt P35968); assay: Inhibition of His-tagged human recombinant VEGFR2 (789 to 1356 residues) expressed in baculovirus expression system at 1 uM by Z'-LYTE assay; method in brief: as §1
[12] = target: Platelet-derived growth factor receptor alpha (Homo sapiens) (UniProt P16234); assay: Inhibition of GST-tagged human recombinant PDGFR alpha (550 to 1089 residues) expressed in baculovirus expression system at 1 uM by Z'-LYTE assay; method in brief: as §1
[13] = target: Tyrosine-protein kinase Lck (Homo sapiens) (UniProt P06239); assay: Inhibition of human recombinant LCK at 1 uM by Z'-LYTE assay; method in brief: as §1
[14] = target: Epidermal growth factor receptor (Homo sapiens, UniProt P00533, C797S/L858R/T790M); assay: Inhibition of EGFR L858R/T790M/C797S triple mutant (unknown origin) using fluoresceine-labelled poly-GT peptide as substrate incubated for 1 hr by TR-FRET assay
[15] = target: Fibroblast growth factor receptor 4 (Homo sapiens) (UniProt P22455); assay: Inhibition of His-tagged human recombinant FGFR4 ([…] residues) expressed in baculovirus expression system at 1 uM by Z'-LYTE assay; method in brief: as §1
[16] = target: T2, Aurora kinase A (Homo sapiens) (UniProt O14965); assay: Inhibition of His-tagged human full length recombinant AURKA expressed in baculovirus expression system at 1 uM by Z'-LYTE assay; method in brief: as §1
T2 sequence (whole entry): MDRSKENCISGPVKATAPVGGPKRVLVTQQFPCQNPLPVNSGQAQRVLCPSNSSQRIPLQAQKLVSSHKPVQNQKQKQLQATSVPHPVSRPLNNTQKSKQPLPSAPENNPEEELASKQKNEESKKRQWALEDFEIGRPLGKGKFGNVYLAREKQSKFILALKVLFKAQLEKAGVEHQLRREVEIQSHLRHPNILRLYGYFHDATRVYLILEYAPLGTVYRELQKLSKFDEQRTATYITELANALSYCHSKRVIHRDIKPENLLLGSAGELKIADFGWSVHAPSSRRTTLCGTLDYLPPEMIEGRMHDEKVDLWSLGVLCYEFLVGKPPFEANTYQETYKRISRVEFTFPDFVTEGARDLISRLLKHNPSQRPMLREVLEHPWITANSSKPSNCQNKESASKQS

[17] = target: AMP-activated protein kinase, AMPK (Homo sapiens) (UniProt P54646+O43741+P54619+Q9UGJ0+Q9Y478+Q13131+Q9UGI9); assay: Inhibition of human recombinant AMPK at 1 uM by Z'-LYTE assay; format: protein-complex assay; method in brief: as §1
[18] = tested on: BaF3; assay: Cytotoxicity against mouse BaF3 cells harboring EGFR L858R/T790M/C797S triple mutant assessed as inhibition of cell proliferation measured after 72 hrs by MTS assay; format: functional, cell-based; conditions: BaF3, 72 h
Method in brief: (§2)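 Ba/F3 cells carrying the respective EGFR triple mutant, grown in RPMI-1640 with 2 mM glutamine and 10% FBS at 37°C, 5% CO2. Seeded 20000 cells/well and treated the same day with increasing concentrations (DMSO ≤0.1% final). Viability read by MTS after 72 h, expressed as % inhibition versus untreated controls; at least three independent experiments.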

[19] = tested on: BaF3; assay: Cytotoxicity against mouse BaF3 cells harboring EGFR del19/T790M/C797S triple mutant assessed as inhibition of cell proliferation measured after 72 hrs by MTS assay; format: functional, cell-based; method in brief: as §2

Sequence of Epidermal growth factor receptor (P00533 25-1210 T790M/C797S/L858R limits assumed): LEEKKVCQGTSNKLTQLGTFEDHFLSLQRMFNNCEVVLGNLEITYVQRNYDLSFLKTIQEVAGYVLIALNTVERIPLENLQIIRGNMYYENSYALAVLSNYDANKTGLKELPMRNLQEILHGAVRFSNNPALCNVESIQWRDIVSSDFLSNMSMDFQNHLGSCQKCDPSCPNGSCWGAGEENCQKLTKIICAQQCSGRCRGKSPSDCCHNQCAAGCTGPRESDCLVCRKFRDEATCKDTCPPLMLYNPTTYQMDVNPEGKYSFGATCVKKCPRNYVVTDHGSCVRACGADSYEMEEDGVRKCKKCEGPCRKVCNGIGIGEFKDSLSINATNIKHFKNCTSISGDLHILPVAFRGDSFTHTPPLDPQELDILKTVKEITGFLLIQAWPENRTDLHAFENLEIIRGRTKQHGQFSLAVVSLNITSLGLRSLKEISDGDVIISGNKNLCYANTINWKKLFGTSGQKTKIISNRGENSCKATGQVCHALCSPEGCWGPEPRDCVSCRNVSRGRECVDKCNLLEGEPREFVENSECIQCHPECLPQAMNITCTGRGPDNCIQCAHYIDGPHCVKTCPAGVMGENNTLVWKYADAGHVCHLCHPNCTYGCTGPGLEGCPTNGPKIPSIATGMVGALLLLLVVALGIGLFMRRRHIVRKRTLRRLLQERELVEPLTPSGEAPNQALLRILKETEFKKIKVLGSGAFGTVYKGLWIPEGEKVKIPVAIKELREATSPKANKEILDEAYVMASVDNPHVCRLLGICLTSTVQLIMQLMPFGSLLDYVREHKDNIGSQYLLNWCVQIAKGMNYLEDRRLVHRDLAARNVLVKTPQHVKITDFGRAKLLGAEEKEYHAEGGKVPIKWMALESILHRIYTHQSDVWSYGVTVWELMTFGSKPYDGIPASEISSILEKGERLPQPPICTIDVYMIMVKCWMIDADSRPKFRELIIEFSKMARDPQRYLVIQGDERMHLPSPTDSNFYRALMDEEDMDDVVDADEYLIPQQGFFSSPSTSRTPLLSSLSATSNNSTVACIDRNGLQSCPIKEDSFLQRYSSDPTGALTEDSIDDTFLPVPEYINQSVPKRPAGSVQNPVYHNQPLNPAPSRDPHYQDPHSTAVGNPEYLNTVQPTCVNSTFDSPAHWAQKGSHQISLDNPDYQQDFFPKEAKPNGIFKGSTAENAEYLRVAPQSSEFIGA
Sequence of Mitogen-activated protein kinase 3 (Homo sapiens) (P27361 whole entry, the tested form may be a part): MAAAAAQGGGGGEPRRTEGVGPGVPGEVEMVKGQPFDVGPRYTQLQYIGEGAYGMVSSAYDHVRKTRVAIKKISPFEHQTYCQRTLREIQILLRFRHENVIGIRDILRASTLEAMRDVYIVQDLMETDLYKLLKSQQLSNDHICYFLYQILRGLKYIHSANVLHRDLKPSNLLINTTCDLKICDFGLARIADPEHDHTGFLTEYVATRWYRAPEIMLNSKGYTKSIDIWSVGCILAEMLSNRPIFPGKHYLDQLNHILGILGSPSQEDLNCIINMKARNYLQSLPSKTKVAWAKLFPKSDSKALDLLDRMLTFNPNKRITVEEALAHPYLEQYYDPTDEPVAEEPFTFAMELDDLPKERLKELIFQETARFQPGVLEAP
Sequence of Proto-oncogene tyrosine-protein kinase Src (Homo sapiens) (P12931 2-536 limits assumed): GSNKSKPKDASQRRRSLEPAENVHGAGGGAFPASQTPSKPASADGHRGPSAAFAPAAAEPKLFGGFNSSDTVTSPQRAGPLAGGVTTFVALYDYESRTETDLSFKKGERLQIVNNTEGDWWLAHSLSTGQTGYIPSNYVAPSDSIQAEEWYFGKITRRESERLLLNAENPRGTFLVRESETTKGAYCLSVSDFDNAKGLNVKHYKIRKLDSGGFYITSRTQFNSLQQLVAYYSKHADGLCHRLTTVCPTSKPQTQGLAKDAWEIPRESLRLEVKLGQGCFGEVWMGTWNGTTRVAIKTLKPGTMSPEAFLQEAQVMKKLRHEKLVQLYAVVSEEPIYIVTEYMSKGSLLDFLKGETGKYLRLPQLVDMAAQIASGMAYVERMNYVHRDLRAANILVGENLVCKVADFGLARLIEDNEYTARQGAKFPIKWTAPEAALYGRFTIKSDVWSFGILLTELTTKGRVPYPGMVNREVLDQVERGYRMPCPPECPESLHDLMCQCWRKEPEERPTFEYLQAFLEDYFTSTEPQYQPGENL
Sequence of Cyclin-dependent kinase 5 (Homo sapiens) (Q00535 whole entry, looked up): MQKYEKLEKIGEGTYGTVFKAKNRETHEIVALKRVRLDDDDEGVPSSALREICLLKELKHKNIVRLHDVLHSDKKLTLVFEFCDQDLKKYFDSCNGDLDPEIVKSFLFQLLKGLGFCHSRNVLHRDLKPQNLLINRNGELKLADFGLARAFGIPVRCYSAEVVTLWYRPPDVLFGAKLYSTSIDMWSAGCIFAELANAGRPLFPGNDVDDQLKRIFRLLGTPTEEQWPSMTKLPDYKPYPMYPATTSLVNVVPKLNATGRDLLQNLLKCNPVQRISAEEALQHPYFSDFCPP
Sequence of Vascular endothelial growth factor receptor 2 (Homo sapiens) (P35968 whole entry, the tested form may be a part): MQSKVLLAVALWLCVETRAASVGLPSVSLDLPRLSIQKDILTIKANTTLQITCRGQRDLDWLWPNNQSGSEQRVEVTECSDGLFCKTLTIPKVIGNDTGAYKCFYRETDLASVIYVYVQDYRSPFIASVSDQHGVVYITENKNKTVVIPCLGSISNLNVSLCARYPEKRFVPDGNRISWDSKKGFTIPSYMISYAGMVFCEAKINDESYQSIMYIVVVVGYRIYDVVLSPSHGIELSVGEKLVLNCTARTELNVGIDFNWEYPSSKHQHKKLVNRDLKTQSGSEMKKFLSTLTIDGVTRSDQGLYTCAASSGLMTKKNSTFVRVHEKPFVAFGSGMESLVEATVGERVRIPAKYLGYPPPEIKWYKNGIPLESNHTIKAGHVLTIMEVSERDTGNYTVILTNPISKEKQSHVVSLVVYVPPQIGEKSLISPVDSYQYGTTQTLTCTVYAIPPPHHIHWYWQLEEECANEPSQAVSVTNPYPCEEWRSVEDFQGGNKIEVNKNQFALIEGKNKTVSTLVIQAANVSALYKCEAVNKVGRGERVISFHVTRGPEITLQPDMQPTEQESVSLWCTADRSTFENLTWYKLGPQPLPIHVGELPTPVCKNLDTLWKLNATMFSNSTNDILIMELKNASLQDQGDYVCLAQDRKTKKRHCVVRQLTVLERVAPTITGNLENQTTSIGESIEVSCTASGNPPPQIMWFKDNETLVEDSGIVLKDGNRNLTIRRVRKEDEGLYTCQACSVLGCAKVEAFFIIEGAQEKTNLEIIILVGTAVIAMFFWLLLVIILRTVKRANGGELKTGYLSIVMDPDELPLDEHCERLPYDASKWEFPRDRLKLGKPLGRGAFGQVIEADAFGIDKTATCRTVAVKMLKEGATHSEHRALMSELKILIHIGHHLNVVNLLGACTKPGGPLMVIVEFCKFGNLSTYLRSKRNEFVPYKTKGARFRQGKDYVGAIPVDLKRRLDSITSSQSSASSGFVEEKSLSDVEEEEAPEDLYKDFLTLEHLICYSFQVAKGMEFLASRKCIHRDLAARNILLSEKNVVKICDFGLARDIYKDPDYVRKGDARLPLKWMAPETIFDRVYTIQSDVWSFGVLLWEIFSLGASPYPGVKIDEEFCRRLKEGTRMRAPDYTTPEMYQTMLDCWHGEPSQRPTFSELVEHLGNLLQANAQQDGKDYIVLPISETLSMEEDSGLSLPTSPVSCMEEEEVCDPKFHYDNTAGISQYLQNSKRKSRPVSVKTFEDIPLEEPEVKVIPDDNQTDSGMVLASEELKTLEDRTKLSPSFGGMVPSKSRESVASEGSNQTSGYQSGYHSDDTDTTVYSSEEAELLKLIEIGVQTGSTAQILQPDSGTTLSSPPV
Sequence of Rho-associated protein kinase 1 (Homo sapiens) (Q13464 2-1354 limits assumed): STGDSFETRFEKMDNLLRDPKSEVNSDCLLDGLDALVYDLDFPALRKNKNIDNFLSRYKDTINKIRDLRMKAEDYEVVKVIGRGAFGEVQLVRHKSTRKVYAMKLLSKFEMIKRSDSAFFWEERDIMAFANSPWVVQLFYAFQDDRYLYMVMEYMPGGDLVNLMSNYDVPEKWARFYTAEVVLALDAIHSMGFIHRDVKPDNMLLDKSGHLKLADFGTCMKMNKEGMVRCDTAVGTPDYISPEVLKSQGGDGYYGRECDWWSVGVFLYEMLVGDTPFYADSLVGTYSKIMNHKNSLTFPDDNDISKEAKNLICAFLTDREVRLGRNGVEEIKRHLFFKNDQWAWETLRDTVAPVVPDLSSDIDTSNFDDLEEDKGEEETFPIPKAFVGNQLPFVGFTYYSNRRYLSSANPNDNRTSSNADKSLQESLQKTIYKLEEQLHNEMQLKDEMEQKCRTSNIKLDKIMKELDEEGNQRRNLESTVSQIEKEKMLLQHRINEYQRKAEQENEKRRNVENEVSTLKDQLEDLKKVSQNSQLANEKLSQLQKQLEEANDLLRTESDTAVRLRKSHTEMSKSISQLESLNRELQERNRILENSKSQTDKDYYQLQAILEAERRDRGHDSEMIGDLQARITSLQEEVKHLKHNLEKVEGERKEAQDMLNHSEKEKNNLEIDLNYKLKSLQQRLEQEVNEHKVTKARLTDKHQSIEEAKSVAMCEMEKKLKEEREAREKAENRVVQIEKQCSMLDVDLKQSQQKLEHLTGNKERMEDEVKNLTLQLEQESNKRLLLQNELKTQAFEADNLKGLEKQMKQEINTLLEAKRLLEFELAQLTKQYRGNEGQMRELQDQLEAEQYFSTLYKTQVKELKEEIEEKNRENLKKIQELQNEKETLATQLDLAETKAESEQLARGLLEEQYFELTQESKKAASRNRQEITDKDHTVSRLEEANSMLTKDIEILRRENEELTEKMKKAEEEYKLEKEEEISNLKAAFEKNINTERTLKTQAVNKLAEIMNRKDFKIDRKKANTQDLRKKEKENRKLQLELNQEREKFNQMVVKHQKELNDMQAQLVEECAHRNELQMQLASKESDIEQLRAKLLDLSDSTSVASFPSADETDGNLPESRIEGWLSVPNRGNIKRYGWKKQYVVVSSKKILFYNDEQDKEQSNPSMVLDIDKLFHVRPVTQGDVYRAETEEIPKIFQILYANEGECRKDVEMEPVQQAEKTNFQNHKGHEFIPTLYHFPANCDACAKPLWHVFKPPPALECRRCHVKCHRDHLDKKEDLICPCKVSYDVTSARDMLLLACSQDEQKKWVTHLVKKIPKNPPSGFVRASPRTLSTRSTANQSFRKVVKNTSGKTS

COc1cc(N2CCN(C(C)=O)CC2)ccc1Nc1ncc(Cl)c(Nc2cccc(NC(C)=O)c2)n1
inhibition [1]: inactive
inhibition [2]: inactive
inhibition [3]: inactive
inhibition [4]: inactive
inhibition [5]: inactive
inhibition [6]: inactive
inhibition [7]: inactive
inhibition [8]: inactive
inhibition [9]: Active
inhibition [10]: inactive
inhibition [11]: Active
inhibition [12]: Active
inhibition [13]: inactive
IC50 [14]: 1100 nM
inhibition [15]: inactive
inhibition [16]: inactive
inhibition [17]: inactive

COc1cc(N2CCN(C(C)=O)CC2)ccc1Nc1ncc(Cl)c(Nc2cccc(NC(=O)CCl)c2)n1
IC50 [14]: 946 nM

C=CC(=O)Nc1cc(Nc2nccc(-c3cn(C)c4ccccc34)n2)c(OC)cc1N(C)CCN(C)C [OSIMERTINIB]
IC50 [18]: > 3000 nM
Activity [19]: inactive

C=CS(=O)(=O)Nc1cccc(Nc2nc(Nc3ccc(N4CCN(C(C)=O)CC4)cc3OC)ncc2Cl)c1
IC50 [14]: 675 nM

COc1cc(N2CCN(C(C)=O)CC2)ccc1Nc1ncc(Cl)c(Nc2cccc(C(=O)Oc3ccc(F)cc3)c2)n1
IC50 [14]: > 10000 nM

COc1cc(N2CCN(C(C)=O)CC2)ccc1Nc1ncc(Cl)c(Nc2cccc(NCCS(=O)(=O)F)c2)n1
IC50 [14]: 458 nM
